The source of these data is ChEMBL document CHEMBL4196059, “Design, synthesis, and biological evaluation of stable β6.3-Helices: Discovery of non-hemolytic antibacterial peptides” (Eur J Med Chem, 2018).

Data set [1] can be described thus: Hemolytic activity against human RBC at 6.25 uM after 1 hr by Drabkin's assay relative to control. Conditions: human red blood cells (erythrocytes), read-out: Activity. It counts as ADME, cell-based, Erythrocyte.
A short description of data set [2]: Hemolytic activity against human RBC at 25 uM after 1 hr by Drabkin's assay relative to control. The format is ADME, cell-based, Erythrocyte. Conditions: human red blood cells (erythrocytes), read-out: Activity.
In another data set the test system is Pseudomonas aeruginosa. The data set can be described thus: Growth inhibition of Pseudomonas aeruginosa ATCC 27853 at 32 ug/ml after 18 hrs. The format is functional. Conditions: ATCC 27853, 18 h, read-out: GI. The gist of the method: (§1)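 Mid-log cultures were prepared as above and seeded at 5×10^5 CFU/mL with compound at a final 32 μg/mL, then held static at 37 °C for 18 h. Growth was read as OD600. Percent inhibition was calculated against media-only and bacteria-only controls on the same plate.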

The nature of data set [3]: Hemolytic activity against human RBC at 1.56 uM after 1 hr by Drabkin's assay relative to control. It counts as ADME, cell-based, Erythrocyte. Conditions: human red blood cells (erythrocytes), read-out: Activity.
A short description of data set [4]: Hemolytic activity against human RBC at 3.125 uM after 1 hr by Drabkin's assay relative to control. The format is ADME, cell-based, Erythrocyte. To be noted: human red blood cells (erythrocytes), read-out: Activity.
The next data set concerns Candida albicans. Kind of data set: Growth inhibition of Candida albicans ATCC 90028 at 32 ug/ml after 24 hrs by OD530 light-scattering microspectrophotometric method. Conditions: ATCC 90028, 24 h, read-out: GI.
A short description of data set [5]: Hemolytic activity against human RBC at 12.5 uM after 1 hr by Drabkin's assay relative to control. Conditions: human red blood cells (erythrocytes), read-out: Activity. The format is ADME, cell-based, Erythrocyte.
In another data set the test system is Escherichia coli. Kind of data set: Growth inhibition of Escherichia coli ATCC 25922 at 32 ug/ml after 18 hrs. To be noted: ATCC 25922, 18 h, read-out: GI. It counts as functional. In outline:
as §1

The test system of the next data set is Staphylococcus aureus. The data set can be described thus: Growth inhibition of methicillin-resistant Staphylococcus aureus ATCC 43300 at 32 ug/ml after 18 hrs. The format is functional. Conditions: ATCC 43300, 18 h, read-out: GI. In outline: (§2)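 Mid-log cultures in cation-adjusted Mueller Hinton broth were added at 5×10^5 CFU/mL to wells at a final compound concentration of 32 μg/mL. Plates stood at 37 °C for 18 h. Growth was read by OD600, and % inhibition was computed against media-only and untreated-bacteria controls.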

For the next data set, the system named is Cryptococcus neoformans. Kind of data set: Growth inhibition of Cryptococcus neoformans H99 ATCC 208821 at 32 ug/ml after 24 hrs by resazurin dye-based microspectrophotometric assay. The format is functional. To be noted: var. grubii H99 ATCC 208821, 24 h, read-out: GI. The gist of the method: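 Yeasts were grown 3 days on YPD agar at 30 °C, suspended from five colonies and diluted in YNB broth to a final 2.5×10^3 CFU/mL. Compound at a final 32 μg/mL; incubated 24 h at 35 °C without shaking. C. albicans was read at OD530. C. neoformans was read as OD600–570 after resazurin (0.001% final) and a further 2 h at 35 °C. Fluconazole was the standard.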

In a further data set the test system is Erythrocyte. Kind of data set: Hemolytic activity against human RBC after 1 hr by Drabkin's assay. The format is ADME, cell-based.
Data set [6] can be described thus: Induction of pore formation in DOPC vesicles at 20 uM after 3 hrs by carboxyfluorescein dye leakage assay. Conditions: in the assay text read “after 3 mins” for “after 3 hrs”. In outline: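 POPC or DOPC liposomes were hydrated in 10 mM HEPES, 100 mM KCl, pH 7.4, containing 50 mM carboxyfluorescein. Size was checked by dynamic light scattering, and vesicles were used at 2.2×10^10 per mL. Peptide at 20 μM was equilibrated with vesicles for 3 min, and dye leakage was measured.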

The next data set deals with Klebsiella pneumoniae. The data set can be described thus: Growth inhibition of multidrug-resistant Klebsiella pneumoniae ATCC 700603 at 32 ug/ml after 18 hrs. The format is functional. Conditions: ATCC 700603, 18 h, read-out: GI. The gist of the method:
as §2

Data set [7] can be described thus: Hemolytic activity against human RBC at 0.78 uM after 1 hr by Drabkin's assay relative to control. Conditions: human red blood cells (erythrocytes), read-out: Activity. It counts as ADME, cell-based, Erythrocyte.
Data set [8] can be described thus: Hemolytic activity against human RBC at 50 uM after 1 hr by Drabkin's assay relative to control. The format is ADME, cell-based, Erythrocyte. To be noted: human red blood cells (erythrocytes), read-out: Activity.
A short description of data set [9]: Hemolytic activity against human RBC at 0.39 uM after 1 hr by Drabkin's assay relative to control. It counts as ADME, cell-based, Erythrocyte. To be noted: human red blood cells (erythrocytes), read-out: Activity.
The next data set has as its system Acinetobacter baumannii. Kind of data set: Growth inhibition of Acinetobacter baumannii ATCC 19606 at 32 ug/ml after 18 hrs. It counts as functional. Conditions: ATCC 19606 = CIP 70.34 = JCM 6841, 18 h, read-out: GI. The gist of the method: as §1
Another data set deals with Lipid bilayer. The data set can be described thus: Binding affinity to POPC vesicles by surface plasmon resonance spectroscopy. In outline:
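SPR on a dextran chip carrying immobilized POPC liposomes, with running buffer of 10 mM HEPES and 100 mM KCl at pH 7.4. Peptides in PBS were flowed at 25 μL/min at 10–1000 μM, with reference-subtracted response units. KD and Rmax were fitted from maximum response versus concentration. Regeneration used 20 mM CHAPS followed by fresh liposomes.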

Activity calls are given as the source filed them. No cut-off for these calls is given here.

On to `CC(C)(C)OC(=O)[C@@H]1CCCN1C(=O)N1CCCN1C(=O)[C@@H]1CCCN1C(=O)N1CCCN1C(=O)[C@@H]1CCCN1C(=O)N1CCCN1C(=O)[C@@H]1CCCN1C(=O)N1CCCN1C(=O)[C@@H]1CCCN1C(=O)N1CCCN1C(=O)[C@@H]1CCCN1C(=O)N1CCCN1C(=O)[C@@H]1CCCN1C(=O)N1CCCN1C(=O)[C@@H]1CCCN1C(=O)N1CCCN1C(=O)OCc1ccccc1`, for which, in data set [1], the hemolysis at 1 h, 6.25 µM is -0.37%. Further, in data set [2], the hemolysis at 1 h, 25 µM was -0.41%. Further, the inhibition of growth at 32 µg/mL in the data set with Pseudomonas aeruginosa was -6.76%; in the data set with Candida albicans it was 5.75%; in the data set with Escherichia coli, -1.93%; in the data set with Staphylococcus aureus, 20.5%; in the data set on Cryptococcus neoformans, -8.19%; with Klebsiella pneumoniae it was -1.93%. Besides, in the data set with Acinetobacter baumannii, the inhibition of growth at 32 µg/mL was 15.9%. In addition, the hemolysis at 1 h, 1.56 µM in [3] was -0.24%. Also, the hemolysis at 1 h, 3.125 µM in data set [4] was -0.12%. Besides, the hemolysis at 1 h, 12.5 µM in data set [5] is -0.04%. The Activity entry with Erythrocyte is given as “Dose-dependent effect”. Besides, the result in [6] was inactive. Further, the hemolysis at 1 h, 0.78 µM in data set [7] turned out to be 0.04%. Also, the hemolysis at 1 h, 50 µM in data set [8] was -0.73%. In data set [9], the hemolysis at 1 h, 0.39 µM was 0.08%. The same compound gave a Kd at Lipid bilayer of 2580 µM. The Rmax with Lipid bilayer is 2640.

With `CC(=O)N1CCCN1C(=O)N1CCC[C@H]1C(=O)N1CCCN1C(=O)N1CCC[C@H]1C(=O)N1CCCN1C(=O)N1CCC[C@H]1C(=O)N1CCCN1C(=O)N1CCC[C@H]1C(=O)N1CCCN1C(=O)N1CCC[C@H]1C(=O)N1CCCN1C(=O)N1CCC[C@H]1C(=O)N1CCCN1C(=O)N1CCC[C@H]1C(=O)N1CCCN1C(=O)N1CCC[C@H]1C(=O)NCCO`, in data set [1], the hemolysis at 1 h, 6.25 µM amounted to 0.08%. Further, the hemolysis at 1 h, 25 µM in data set [2] is 0%. For the same compound, the inhibition of growth at 32 µg/mL in the data set on Pseudomonas aeruginosa is -0.44%; in the data set with Candida albicans, 2.45%; with Escherichia coli it was 10.7%; in the data set on Staphylococcus aureus it was 16.5%; with Cryptococcus neoformans it was -0.86%; with Klebsiella pneumoniae, 10.7%. Besides, the inhibition of growth at 32 µg/mL with Acinetobacter baumannii amounted to 6.55%. Moreover, the hemolysis at 1 h, 1.56 µM in data set [3] is -0.12%. Besides, the hemolysis at 1 h, 3.125 µM in [4] was -0.12%. For the same compound, the hemolysis at 1 h, 12.5 µM in data set [5] is -0.33%. Besides, the Activity result in the data set with Erythrocyte was “Dose-dependent effect”. For the same compound, in [6], the result was inactive. The hemolysis at 1 h, 0.78 µM in data set [7] was -0.16%. Moreover, in data set [8], the hemolysis at 1 h, 50 µM is -0.57%. This compound yielded a Kd on Lipid bilayer of 610 µM. Moreover, in the data set with Lipid bilayer, the Rmax came out at 460.

In the case of `O=CN1CCCN1C(=O)N1CCC[C@H]1C(=O)N1CCCN1C(=O)N1CCC[C@H]1C(=O)N1CCCN1C(=O)N1CCC[C@H]1C(=O)N1CCCN1C(=O)N1CCC[C@H]1C(=O)N1CCCN1C(=O)N1CCC[C@H]1C(=O)N1CCCN1C(=O)N1CCC[C@H]1C(=O)N1CCCN1C(=O)N1CCC[C@H]1C(=O)N1CCCN1C(=O)N1CCC[C@H]1C(=O)NCCO`, the hemolysis at 1 h, 6.25 µM in data set [1] was -0.17%. Moreover, in data set [2], the hemolysis at 1 h, 25 µM is -0.23%. Moreover, the inhibition of growth at 32 µg/mL with Pseudomonas aeruginosa was -4.91%; in the data set on Candida albicans, 5.4%; in the data set with Escherichia coli, 3.23%; in the data set on Staphylococcus aureus it was 16.5%; in the data set on Cryptococcus neoformans, -8.24%; in the data set with Klebsiella pneumoniae it was 3.23%. The inhibition of growth at 32 µg/mL in the data set on Acinetobacter baumannii came to 12.3%. In addition, the hemolysis at 1 h, 1.56 µM in data set [3] is -0.17%. Also, the hemolysis at 1 h, 3.125 µM in data set [4] is 0.02%. Also, the hemolysis at 1 h, 12.5 µM in data set [5] was -0.23%. The Activity entry in the data set on Erythrocyte is “Dose-dependent effect”. For the same compound, in [6], the outcome was inactive. Further, in data set [7], the hemolysis at 1 h, 0.78 µM was 0.08%. Also, the hemolysis at 1 h, 50 µM in data set [8] is -0.17%. The hemolysis at 1 h, 0.39 µM in [9] is -0.11%.

A word on the Kd: it is the constant that tells how readily two partners part at equilibrium. The low end stands for higher affinity, the high end for lower affinity.
